IDH1 mut inh = inhibitors of IDH1 R132H reductase, primary screen, biochemical, plate reader, single point; Isocitrate dehydrogenase [NADP] cytoplasmic (Homo sapiens), O75874; diaphorase/resazurin fluorescence, 60 min; inhibition, % at 10 µM; hit rate 0.18% among 70,000; in the data active = inhibition above about 34%;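 also: 0% = DMSO and 100% = no enzyme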
Target sequence (O75874 whole entry R132H): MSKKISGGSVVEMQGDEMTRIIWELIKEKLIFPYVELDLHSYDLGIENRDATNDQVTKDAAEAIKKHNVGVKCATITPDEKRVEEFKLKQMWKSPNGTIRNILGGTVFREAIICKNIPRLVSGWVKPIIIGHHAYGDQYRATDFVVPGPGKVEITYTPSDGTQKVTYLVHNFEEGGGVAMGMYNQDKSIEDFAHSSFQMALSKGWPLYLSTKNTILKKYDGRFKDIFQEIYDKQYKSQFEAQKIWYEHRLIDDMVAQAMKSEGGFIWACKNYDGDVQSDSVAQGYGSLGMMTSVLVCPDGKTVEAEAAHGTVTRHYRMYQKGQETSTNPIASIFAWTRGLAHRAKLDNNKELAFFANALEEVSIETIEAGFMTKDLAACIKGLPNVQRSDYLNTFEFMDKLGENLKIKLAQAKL
Tcruzi prolif = T. cruzi intracellular proliferation inhibitors, primary screen, cell-based, beta-gal Tulahuen parasites, NIH3T3 host, luminescence. T. cruzi beta-gal in NIH3T3, GalScreen luminescence, 90 h. inhibition, % at 8.34 µM. hit rate 5.9% among 77,000. AID 624255, 2012;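 active = mean inhibition above about 93%, with at least 55% of replicates each passing it, limit read from the data, passing the limit was not always enough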
KDM4C inh = inhibitors of GASC-1 (KDM4C) histone demethylase, primary screen, biochemical, single concentration HTS. AID 720574, 2013. hit rate 0.15% among 96,000. Lysine-specific demethylase 4C (Homo sapiens), Q9H3R0. GST-KDM4C 2-372, H3K9me3 peptide, LANCE TR-FRET. inhibition, % at 12.5 µM;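 active = mean replicate inhibition above about 25%, with at least 55% of replicates also reaching it, limit read from the data, passing the limit was not always enough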
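System: N-terminal GST-fused human GASC-1 (KDM4C) fragment, residues 2-372; amount: enzyme final amount 10 nM; incubation: reaction 30 min RT, detection step 1 h RT; medium: HEPES buffer, pH 7.5, plus ascorbate; technique: LANCE TR-FRET, Eu antibody, ULight-streptavidin, EDTA, ex 340 nm, em 618/671 nm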
Pf Dd2 inh = P. falciparum Dd2 growth inhibitors, primary screen, SYBR Green fluorescence, single dose replicates | activity change, % at 10 µM | hit rate 2.3% among 94,000 | AID 1159554, 2015 | 72 h; active compounds read low; in the data active = activity change below about -80%
The depositor's hits bear a star; ? = inconclusive; . = no result given; ! = repeats disagree. Sampled rows, rich in hits. Any-hit rate of the full collection: about 5.9%.

SMILES | IDH1 mut inh | Tcruzi prolif | KDM4C inh | Pf Dd2 inh
COc1ccccc1-n1nnnc1SCC(=O)Nc1ccccc1SC | 0.0 | . | . | .
C[C@H]1CN([C@@H](C)CO)C(=O)c2c(c3ccccc3n2C)-c2ccccc2CO[C@@H]1CN(C)C(=O)Nc1cccc(C(F)(F)F)c1 | . | . | -4.4 | -94.4*
COc1ccc(-c2ccc(C3[C@H]4CNC[C@@H]3N4C(=O)Nc3ccc(C(F)(F)F)cc3)cc2)cc1 (stereo not given in full) | . | . | -0.6 | -84.1*!
OC[C@@H]1Nc2ccc(-c3cccc(F)c3)cc2[C@@H]2[C@H]1CCN2Cc1ccc(F)cc1 | . | 83.3 | 0.2 | -80.9*
C[C@H](CO)N1C[C@H](C)[C@@H](CN(C)Cc2ccc(Oc3ccccc3)cc2)OCc2ccccc2-c2c(n(C)c3ccccc23)C1=O | . | . | 0.4 | -90.8*
COc1cccc(NC(=O)N(C)C[C@H]2Oc3cc(C#Cc4ccccc4)ccc3S(=O)(=O)N([C@@H](C)CO)C[C@H]2C)c1 | 0.1 | 120.1* | 0.4 | ?
COc1cccc(C#Cc2ccc([C@H]3[C@@H](CO)N(C(=O)C4CCCC4)[C@H]3C#N)cc2)c1 | . | . | -2.0 | -93.5*
N#C[C@H]1[C@@H](c2ccc(C#Cc3ccccc3F)cc2)[C@@H](CO)N1C(=O)C1CCCC1 | . | . | 3.7 | -89.3*
C[C@H](CO)N1C[C@H](C)[C@@H](CN(C)Cc2ccc(-c3ccccc3)cc2)Oc2c(NC(=O)CCCCCC(=O)Nc3ccccc3N)cccc2C1=O | 0.0 | . | -1.4 | -86.7*
Cc1ccccc1OCC(=O)Nc1cccc(NC(=O)c2ccc(C(C)(C)C)cc2)c1 | -0.1 | . | . | .
CCCN(C)C[C@@H]1OCCCC[C@H](C)Oc2ccc(NC(=O)Nc3cccc4ccccc34)cc2C(=O)N([C@H](C)CO)C[C@@H]1C | -29.7 | . | 18.6 | -88.3*
CCC(=O)N1CCC2(CC1)CN(CC1CCCCC1)[C@@H](CO)c1c2c2ccc(OC)cc2n1C | . | . | -2.3 | -85.5*
C[C@H]1CN([C@@H](C)CO)C(=O)c2cc(C3=CCCC3)cnc2O[C@H]1CN(C)C(=O)Nc1ccc(C(F)(F)F)cc1 | . | 52.2 | 1.5 | -34.9
C[C@@H]1CN([C@H](C)CO)S(=O)(=O)c2ccc(C#Cc3ccccn3)cc2O[C@H]1CN(C)C | -4.7 | . | 2.7 | 27.6
CN(C)c1ccc2c(c1)[C@@H]1C[C@@H](CC(=O)NCc3ccccn3)O[C@@H](CO)[C@@H]1O2 | -10.2 | -11.2 | 28.2* | -34.9
COc1cccc(NC(=O)N(C)C[C@@H]2Oc3cc(C#Cc4ccccc4)ccc3S(=O)(=O)N([C@@H](C)CO)C[C@H]2C)c1 | . | 125.2* | -1.6 | -67.7
C[C@@H]1CCCCO[C@@H](CN(C)C(=O)C2CCCCC2)[C@@H](C)CN([C@@H](C)CO)C(=O)c2cc(NC(=O)C3CCCCC3)ccc2O1 | 5.5 | 38.0 | 17.6 | -85.5*
C[C@@H]1CCCCO[C@H](CN(C)S(=O)(=O)c2ccc(Cl)cc2)[C@H](C)CN([C@H](C)CO)C(=O)c2cc(NS(=O)(=O)c3ccccc3)ccc2O1 | 4.5 | 99.3 | -1.3 | -69.8
COc1ccc(S(=O)(=O)N(C)C[C@@H]2OCCCC[C@H](C)Oc3ccc(NC(=O)Nc4ccc5c(c4)OCO5)cc3C(=O)N([C@H](C)CO)C[C@H]2C)cc1 | 1.6 | 40.4 | 16.9 | -82.0*
C[C@@H]1CCCCO[C@H](CN(C)C(=O)Nc2ccccc2)[C@H](C)CN([C@H](C)CO)C(=O)c2cc(NC(=O)C3CCCCC3)ccc2O1 | 2.5 | 56.7 | -0.6 | -86.6*
C[C@@H]1CN([C@H](C)CO)C(=O)c2ccccc2-c2ccccc2CO[C@@H]1CN(C)Cc1ccccc1C(F)(F)F | . | . | -1.0 | -92.6*
Cc1ccc(S(=O)(=O)N(C)C[C@@H]2OCCCC[C@@H](C)Oc3ccc(NC(=O)c4ccccc4)cc3C(=O)N([C@H](C)CO)C[C@@H]2C)cc1 | . | -14.1 | -1.1 | -74.4
C[C@@H]1CCCCO[C@@H](CN(C)S(=O)(=O)c2ccc(Cl)cc2)[C@@H](C)CN([C@H](C)CO)C(=O)c2cc(NC(=O)Cc3ccccc3)ccc2O1 | 1.1 | 45.1 | 9.7 | -82.9*
COc1cccc(-c2ccc3c(c2)[C@@H]2[C@@H](CCN2C(=O)CC2CC2)[C@H](CO)N3C)c1 | . | 4.7 | 2.5 | -18.1
C[C@@H]1CCCCO[C@@H](CN(C)C(=O)Nc2ccc3c(c2)OCO3)[C@@H](C)CN([C@H](C)CO)C(=O)c2cc(NC(=O)Nc3ccc(C(F)(F)F)cc3)ccc2O1 | -0.8 | 86.3 | 2.3 | 15.6
SMILES | IDH1 mut inh | Tcruzi prolif | KDM4C inh | Pf Dd2 inh
COc1cccc(C#Cc2ccc([C@H]3[C@@H](CO)N(C(=O)C4CCC4)[C@H]3C#N)cc2)c1 | -0.4 | 86.7 | -2.7 | -85.6*
COc1c(Cl)cc(C(=O)Nc2ccc(S(=O)(=O)Nc3cc(C)nc(C)n3)cc2)cc1Cl | -0.2 | . | . | .
Cc1ccccc1-c1cc(C(=O)NCCCN2CCOCC2)c2cc(Cl)ccc2n1 | 0.0 | . | . | .
CC(=O)c1ccc(OC(=O)CCCN2C(=O)c3ccccc3C2=O)cc1 | 0.5 | . | . | .
COc1ccccc1CCNC(=O)c1cc(-c2ccccc2)nc2ccccc12 | 0.0 | . | . | .
COc1ccc(OC)c(NC(=O)COc2ccc([N+](=O)[O-])cc2)c1 | 0.0 | . | . | .
C[C@H]1CN([C@@H](C)CO)C(=O)c2c(c3ccccc3n2C)-c2ccccc2CO[C@@H]1CN(C)C(=O)Cc1ccccc1 | . | 76.6 | -2.1 | -91.1*
COc1ccc(C#Cc2ccc3c(c2)O[C@@H](CN(C)C(=O)Nc2cccc(OC)c2)[C@H](C)CN([C@@H](C)CO)S3(=O)=O)cc1 | . | 61.0 | . | -88.2*
O=C(c1ccc2nsnc2c1)N(Cc1ccccn1)Cc1ccccn1 | -0.4 | . | . | .
CCOC(=O)Cc1[nH]nc2c1C(C1CC=CCC1)C(C#N)=C(N)O2 (stereo not given) | -0.4 | . | . | .
CCCN(C)C[C@H]1OCCCC[C@@H](C)Oc2ccc(NC(=O)Nc3ccc(C(F)(F)F)cc3)cc2C(=O)N([C@H](C)CO)C[C@H]1C | -0.4 | 16.9 | -0.1 | -83.4*
C[C@@H]1CN([C@H](C)CO)C(=O)c2cccc(NC(=O)CCCCCC(=O)Nc3ccccc3N)c2O[C@@H]1CN(C)Cc1ccc(Cl)c(Cl)c1 | . | . | 1.4 | -91.3*
COC(=O)CCCCCCC(=O)N/N=C/c1ccc(OCC(N)=O)cc1 | 0.2 | . | . | .
CCCNC(=O)N(C)C[C@@H]1Oc2cc(-c3cccnc3)ccc2S(=O)(=O)N([C@H](C)CO)C[C@H]1C | 1.6 | 10.0 | 0.1 | 30.4
CCn1c(SCC(=O)c2ccc(Br)cc2)nnc1-c1cccc(N)c1 | 0.6 | . | . | .
